This note sets out measurements from ChEMBL document CHEMBL1687720 (Antimicrob Agents Chemother, 2009).

The target of series [1] is Thioredoxin reductase (Homo sapiens, UniProt Q16881+Q9NNW7+Q86VQ6). The series can be described thus: Inhibition of thioredoxin reductase in human A549 cells assessed as enzyme activity at 5 µM after 24 hrs by DTNB assay relative to untreated control. More on the design: scale not given: the % may be the effect or the level left.
Series [2] concerns Plasmodium falciparum. The experiment in a line: Downregulation of gamma-glutamylcysteine synthetase mRNA level in Plasmodium falciparum 3D7 trophozoites at 126 nM after 18 hrs by RT-qPCR analysis relative to untreated control. Format: functional. The gist of the method: (§1)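 P. falciparum 3D7 trophozoites are exposed to 126 nM compound for 12, 15 or 18 h, then harvested by saponin lysis at 37°C. RNA is extracted and reverse-transcribed, and transcripts are quantified by real-time PCR in quadruplicate. Analysis uses ΔΔCT with 18S rRNA as reference (LDH also checked), expressed as % of untreated control.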

The subject of series [3] is Plasmodium falciparum. The experiment in a line: Downregulation of thioredoxin peroxidase mRNA level in Plasmodium falciparum 3D7 trophozoites at 126 nM after 18 hrs by RT-qPCR analysis relative to untreated control. Format: functional. The gist of the method: as §1
For orientation: Quantitative PCR measures a nucleic acid by following its amplification.

In series [4] the test system is Plasmodium falciparum. The series can be described thus: Downregulation of glutathione reductase mRNA level in Plasmodium falciparum 3D7 trophozoites at 126 nM after 18 hrs by RT-qPCR analysis relative to untreated control. The series is classed as functional. The gist of the method:
as §1

The subject of series [5] is Plasmodium falciparum. The experiment in a line: Upregulation of gamma-glutamylcysteine synthetase mRNA level in Plasmodium falciparum 3D7 trophozoites at 126 nM after 12 hrs by RT-qPCR analysis relative to untreated control. Format: functional. The gist of the method: (§2)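 Synchronized 3D7 trophozoites in RPMI/Albumax culture at 37°C under 3% O2, 3% CO2 were exposed 12, 15 or 18 h, then harvested by 0.02% saponin lysis. RNA was reverse-transcribed and analyzed by real-time PCR in quadruplicate. Quantification used ΔΔCT with 18S rRNA reference (LDH also checked), expressed as % of untreated control.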

In series [6] the test system is Plasmodium falciparum. The series can be described thus: Upregulation of thioredoxin reductase mRNA level in Plasmodium falciparum 3D7 trophozoites at 126 nM after 12 hrs by RT-qPCR analysis relative to untreated control. Format: functional, organism-based. The gist of the method: as §2
Series [7] relates to A549. The series can be described thus: Effect on thioredoxin reductase expression in human A549 cells assessed as transcript level at 24 nM after 24 hrs by RT-qPCR analysis relative to untreated control. Format: functional. To be noted: in the assay text read “24 µM” for “24 nM”. Put shortly: (§3)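 A549 cells are seeded at 2.5 × 10^5 per 25-cm2 well. At 40–45% confluence they are treated for 24 h with 166 or 662 μM, 158 or 315 μM, or 5 or 24 μM compound; controls receive <5% DMSO. Total RNA is DNase-treated and qRT-PCR is run in quadruplicate. Values are normalized to GAPDH and given as % of untreated control.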

Series [8] has as its system Plasmodium falciparum. The series can be described thus: Antiplasmodial activity against chloroquine-sensitive Plasmodium falciparum 3D7 assessed as inhibition of ring stage parasite growth at 526 nM after 24 hrs by [3H]hypoxanthine incorporation assay. To be noted: read-out: GI. Format: functional. Put shortly: (§4)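 P. falciparum 3D7 is synchronized with sorbitol. […] Cells are washed four times, then labelled with [3H]hypoxanthine for 24 h. Growth is given as % of untreated control for each stage, in triplicate.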

Series [9] concerns A549. The series can be described thus: Inhibition of glutathione peroxidase in human A549 cells assessed as enzyme activity at 5 µM after 24 hrs relative to untreated control. More on the design: scale not given: the % may be the effect or the level left.
Series [10] deals with Plasmodium falciparum. The experiment in a line: Upregulation of glutathione synthetase mRNA level in Plasmodium falciparum 3D7 trophozoites at 126 nM after 15 hrs by RT-qPCR analysis relative to untreated control. The series is classed as functional. Put shortly:
as §2

Series [11] relates to A549. The series can be described thus: Effect on glutathione S-transferase expression in human A549 cells assessed as transcript level at 24 nM after 24 hrs by RT-qPCR analysis relative to untreated control. Format: functional. The following applies: in the assay text read “24 µM” for “24 nM”. Put shortly: as §3
Series [12] is described as follows: Cytotoxicity against human A549 cells assessed as reduction in viable cells at 60 uM by Trypan blue assay. Format: cell-based. The following applies: read-out: INH. The gist of the method: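 A549 cells are grown in DMEM with 10% FCS at 37°C and 5% CO2, and treated for 24 h. They are washed in cold PBS and trypsinized. Viable and nonviable cells are counted by trypan blue exclusion on a hemocytometer.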

The test system of series [13] is Plasmodium berghei. The series can be described thus: Antimalarial activity against Plasmodium berghei infected in mouse assessed as reduction in parasite load at 10 mg/kg for 4 days treated postinfection measured on day 7. The series is classed as functional. More on the design: scale not given: the % may be the effect or the level left. The gist of the method:
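Murine Plasmodium berghei infection model. Compound given subcutaneously at 10 mg/kg for 4 days after infection, 13 treated mice and 13 controls. Parasitemia is compared with untreated controls, with significance by Fisher's exact test.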

Series [14] relates to Plasmodium falciparum. The experiment in a line: Upregulation of glutathione S-transferase mRNA level in Plasmodium falciparum 3D7 trophozoites at 126 nM after 12 hrs by RT-qPCR analysis relative to untreated control. Format: functional, organism-based. The gist of the method:
as §2

Series [15] concerns Plasmodium falciparum. The series can be described thus: Antiplasmodial activity against chloroquine-sensitive Plasmodium falciparum 3D7 assessed as inhibition of trophozoite stage parasite growth at 526 nM after 24 hrs by [3H]hypoxanthine incorporation assay. The series is classed as functional. To be noted: 3D7, read-out: GI. The gist of the method: as §4
The test system of series [16] is Plasmodium falciparum. The series can be described thus: Antiplasmodial activity against chloroquine-resistant Plasmodium falciparum K1 in presence of premaquine. Format: functional.
Series [17] has as its system A549. The experiment in a line: Effect on glutathione S-transferase expression in human A549 cells assessed as transcript level at 662 nM after 24 hrs by RT-qPCR analysis relative to untreated control. Format: functional. To be noted: in the assay text read “662 µM” for “662 nM”. The gist of the method: as §3
In series [18] the test system is A549. The experiment in a line: Effect on glutathione reductase expression in human A549 cells assessed as transcript level at 166 nM after 24 hrs by RT-qPCR analysis relative to untreated control. Format: functional. To be noted: in the assay text read “166 µM” for “166 nM”. Put shortly: as §3
Series [19] relates to Plasmodium falciparum. The experiment in a line: Antiplasmodial activity against chloroquine-resistant Plasmodium falciparum K1 in presence of artemisinin. The series is classed as functional.
For series [20], the system named is Plasmodium falciparum. The series can be described thus: Antiplasmodial activity against chloroquine-resistant Plasmodium falciparum K1 in presence of amodiaquine. Format: functional.
In series [21] the test system is Plasmodium falciparum. The experiment in a line: Antiplasmodial activity against chloroquine-resistant Plasmodium falciparum K1 in presence of artesunate. Format: functional.
Series [22] has as its system Plasmodium falciparum. The experiment in a line: Antiplasmodial activity against chloroquine-resistant Plasmodium falciparum K1 in presence of pyrimethamine. The series is classed as functional.
The subject of series [23] is A549. The series can be described thus: Effect on glutathione peroxidase expression in human A549 cells assessed as transcript level at 662 nM after 24 hrs by RT-qPCR analysis relative to untreated control. The following applies: in the assay text read “662 µM” for “662 nM”. Format: functional. Put shortly: as §3
For series [24], the system named is Plasmodium falciparum. The series can be described thus: Antiplasmodial activity against chloroquine-resistant Plasmodium falciparum K1 in presence of methylene blue. Format: functional.
The subject of series [25] is A549. The experiment in a line: Inhibition of glutathione S-transferase in human A549 cells assessed as enzyme activity at 662 µM after 24 hrs relative to untreated control. More on the design: scale not given: the % may be the effect or the level left.
In series [26] the test system is A549. The experiment in a line: Effect on glutathione peroxidase expression in human A549 cells assessed as transcript level at 315 nM after 24 hrs by RT-qPCR analysis relative to untreated control. Format: functional. The following applies: in the assay text read “315 µM” for “315 nM”. Put shortly:
as §3

The subject of series [27] is A549. The series can be described thus: Inhibition of glutathione S-transferase in human A549 cells assessed as enzyme activity at 315 µM after 24 hrs relative to untreated control. More on the design: scale not given: the % may be the effect or the level left.
Series [28] deals with A549. The series can be described thus: Effect on glutathione S-transferase expression in human A549 cells assessed as transcript level at 315 nM after 24 hrs by RT-qPCR analysis relative to untreated control. The series is classed as functional. The following applies: in the assay text read “315 µM” for “315 nM”. Put shortly: as §3

Structures are written as SMILES. The source made the active and inactive calls. No cut-off for these calls is given here. A value given as a limit tells only on which side of the number the result lay.

With `O=c1oc2c(O)c(O)c(O)c3c(=O)oc4c(O)c(O)c(O)c1c4c23` [CORULEOELLAGIC ACID], the Activity amounted to 42% in series [1]; 25% in series [2]; 19% in series [3]; 62% in series [4]; 111% in [5]; 73% in [7]. The Activity was determined as 85% in [9], 128% in [10], 84% in series [11] and 30% in series [13]. Besides, the outcome in series [6] and in [14] was inactive. In addition, the inhibition of growth at 0.526 µM is 38% in series [8] and greater than 95% in [15]. In [12], the cytotoxicity at 60 µM came to 50%.
As to `O=c1oc2c(O)c(O)cc3c(=O)oc4c(O)c(O)cc1c4c23` [ELLAGIC ACID], the FIC50 in [16], in series [19], in series [20], in [21], in [22] and in series [24] was 1 throughout. The Activity in series [17] came out at 131%; in series [18], 152%; in [23] it was 150%; in series [25] it was 101%.
Take `O=c1oc2c(O)c(O)c(O)c3c(=O)oc4c(O)c(O)cc1c4c23` [FLAVELLAGIC ACID]: the results for the Activity in series [26], in series [27] and in series [28] were 77%, 121% and 164%, respectively.
